From ChEMBL document CHEMBL4118202, “Chiral analogues of (+)-cyclazosin as potent α1B-adrenoceptor selective antagonist” (Bioorg Med Chem, 2018)

Assays:
[1] = target: T1, Alpha-1B adrenergic receptor (Homo sapiens, UniProt P35368); assay: Binding affinity to human alpha1B adrenergic receptor
T1 sequence (P35368 whole entry): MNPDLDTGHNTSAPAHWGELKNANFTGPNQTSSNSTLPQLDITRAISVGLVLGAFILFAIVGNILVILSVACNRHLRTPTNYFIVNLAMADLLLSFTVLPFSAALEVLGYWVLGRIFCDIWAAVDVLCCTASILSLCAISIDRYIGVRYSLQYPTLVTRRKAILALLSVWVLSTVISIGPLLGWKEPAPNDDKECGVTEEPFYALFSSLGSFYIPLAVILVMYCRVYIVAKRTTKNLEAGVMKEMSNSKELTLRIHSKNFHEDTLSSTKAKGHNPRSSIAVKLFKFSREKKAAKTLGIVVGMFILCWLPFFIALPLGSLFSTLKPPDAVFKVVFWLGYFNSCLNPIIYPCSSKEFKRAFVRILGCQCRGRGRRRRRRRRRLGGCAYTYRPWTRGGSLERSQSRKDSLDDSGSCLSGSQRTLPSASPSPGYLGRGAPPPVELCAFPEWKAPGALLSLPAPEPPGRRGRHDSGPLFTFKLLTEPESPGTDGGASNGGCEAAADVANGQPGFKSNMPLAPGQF

[2] = target: T2, Alpha-1B adrenergic receptor (Rattus norvegicus) (UniProt P15823); assay: Antagonist activity at alpha1B adrenergic receptor in Wistar rat spleen assessed as inhibition of phenylephrine-induced contraction incubated for 30 mins in presence of beta-adrenoceptor blocker propranolol hydrochloride; format: functional
T2 sequence (whole entry): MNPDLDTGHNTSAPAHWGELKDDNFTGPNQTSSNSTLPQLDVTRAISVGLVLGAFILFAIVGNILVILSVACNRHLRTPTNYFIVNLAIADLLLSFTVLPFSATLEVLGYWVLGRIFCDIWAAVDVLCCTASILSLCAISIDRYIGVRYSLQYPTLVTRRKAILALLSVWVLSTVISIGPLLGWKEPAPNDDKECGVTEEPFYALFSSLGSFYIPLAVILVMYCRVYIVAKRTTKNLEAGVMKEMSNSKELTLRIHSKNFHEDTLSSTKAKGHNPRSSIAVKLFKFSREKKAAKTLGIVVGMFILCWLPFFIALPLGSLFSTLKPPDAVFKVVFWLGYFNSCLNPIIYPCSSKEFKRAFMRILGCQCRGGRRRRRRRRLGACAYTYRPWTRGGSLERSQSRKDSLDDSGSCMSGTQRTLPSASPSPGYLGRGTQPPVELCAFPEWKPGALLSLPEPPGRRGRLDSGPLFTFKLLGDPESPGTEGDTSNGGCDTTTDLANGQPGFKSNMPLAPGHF
Procedure, shortened: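 Spleen bisected longitudinally into strips in Krebs with propranolol 4 μM, held at 1 g and equilibrated 2 h. Two isometric cumulative phenylephrine curves, each followed by 30 min washing. Third curve after 30 min vehicle or antagonist. Potency as pA2 (Schild) or pKB at one concentration (van Rossum). Responses as % of control maximum; n ≥ 4.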

[3] = target: T1, Alpha-1B adrenergic receptor; assay: Displacement of [3H]prazosin from human alpha1B adrenergic receptor expressed in CHO cell membranes after 30 mins by rapid filtration method
Procedure, shortened: (§1)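 Membranes (30 μg protein) from CHO cells stably transfected with the human α1a, α1b or α1d receptor. Incubated 30 min at 25 °C in 50 mM Tris-HCl pH 7.4 with 0.1–0.4 nM [3H]prazosin and competitor 1 pM–10 μM. Nonspecific binding defined by 10 μM phentolamine. Stopped by rapid filtration through PEI-treated filters. IC50 converted to Ki by Cheng-Prusoff; pKi from 2–3 experiments in triplicate.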

[4] = target: T3, Alpha-1A adrenergic receptor (Rattus norvegicus, UniProt P43140); assay: Antagonist activity at alpha1A adrenergic receptor in Wistar rat prostatic rat vas deferens assessed as inhibition of noradrenaline-induced contraction preincubated for 30 mins followed by noradrenaline addition measured after 45 mins in presence of cocaine hydrochloride; format: functional; settings: read-out: pA2 (converted)
T3 sequence (P43140 whole entry): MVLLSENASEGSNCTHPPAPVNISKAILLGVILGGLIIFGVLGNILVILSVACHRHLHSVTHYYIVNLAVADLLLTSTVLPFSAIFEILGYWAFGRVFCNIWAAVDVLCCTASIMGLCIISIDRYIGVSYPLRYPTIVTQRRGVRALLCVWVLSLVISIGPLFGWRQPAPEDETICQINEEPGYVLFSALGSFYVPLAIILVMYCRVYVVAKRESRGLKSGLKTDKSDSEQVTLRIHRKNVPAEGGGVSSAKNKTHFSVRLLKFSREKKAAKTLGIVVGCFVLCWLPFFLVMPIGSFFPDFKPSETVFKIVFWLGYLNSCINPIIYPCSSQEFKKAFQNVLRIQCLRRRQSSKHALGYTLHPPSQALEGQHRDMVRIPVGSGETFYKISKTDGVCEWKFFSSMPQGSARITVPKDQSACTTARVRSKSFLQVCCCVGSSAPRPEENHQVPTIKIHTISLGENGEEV
Procedure, shortened: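 Prostatic rat vas deferens, 2 cm portions, held at 0.35 g in Tyrode (pH 7.4, 37 °C, 95% O2/5% CO2). Cocaine 10 μM added 20 min before the agonist. Tissue equilibrated 45 min and primed twice with 10 μM noradrenaline. Isotonic cumulative noradrenaline curves were run before and after 30 min antagonist. pA2 came from Schild plots (≥3 concentrations); otherwise pKB (van Rossum). n ≥ 4.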

[5] = target: T4, Alpha-1A adrenergic receptor (Homo sapiens, UniProt P35348); assay: Displacement of [3H]prazosin from human alpha1A adrenergic receptor expressed in CHO cell membranes after 30 mins by rapid filtration method; procedure, shortened: as §1
T4 sequence (P35348 whole entry): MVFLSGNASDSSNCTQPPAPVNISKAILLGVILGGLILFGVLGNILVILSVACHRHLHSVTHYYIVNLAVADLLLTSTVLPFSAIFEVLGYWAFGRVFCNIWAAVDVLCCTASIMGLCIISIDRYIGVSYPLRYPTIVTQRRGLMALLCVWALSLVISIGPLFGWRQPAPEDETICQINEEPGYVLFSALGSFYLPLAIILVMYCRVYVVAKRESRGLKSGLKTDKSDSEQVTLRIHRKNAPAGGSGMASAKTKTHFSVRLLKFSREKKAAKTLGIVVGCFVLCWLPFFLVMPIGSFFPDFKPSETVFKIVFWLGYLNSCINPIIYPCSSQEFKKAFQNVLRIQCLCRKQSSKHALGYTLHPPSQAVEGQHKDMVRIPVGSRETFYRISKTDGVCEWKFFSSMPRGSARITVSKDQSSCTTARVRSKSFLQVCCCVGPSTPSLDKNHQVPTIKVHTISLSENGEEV

[6] = target: T5, Alpha-1D adrenergic receptor (Homo sapiens, UniProt P25100); assay: Displacement of [3H]prazosin from human alpha1D adrenergic receptor expressed in CHO cell membranes after 30 mins by rapid filtration method; procedure, shortened: as §1
T5 sequence (P25100 whole entry): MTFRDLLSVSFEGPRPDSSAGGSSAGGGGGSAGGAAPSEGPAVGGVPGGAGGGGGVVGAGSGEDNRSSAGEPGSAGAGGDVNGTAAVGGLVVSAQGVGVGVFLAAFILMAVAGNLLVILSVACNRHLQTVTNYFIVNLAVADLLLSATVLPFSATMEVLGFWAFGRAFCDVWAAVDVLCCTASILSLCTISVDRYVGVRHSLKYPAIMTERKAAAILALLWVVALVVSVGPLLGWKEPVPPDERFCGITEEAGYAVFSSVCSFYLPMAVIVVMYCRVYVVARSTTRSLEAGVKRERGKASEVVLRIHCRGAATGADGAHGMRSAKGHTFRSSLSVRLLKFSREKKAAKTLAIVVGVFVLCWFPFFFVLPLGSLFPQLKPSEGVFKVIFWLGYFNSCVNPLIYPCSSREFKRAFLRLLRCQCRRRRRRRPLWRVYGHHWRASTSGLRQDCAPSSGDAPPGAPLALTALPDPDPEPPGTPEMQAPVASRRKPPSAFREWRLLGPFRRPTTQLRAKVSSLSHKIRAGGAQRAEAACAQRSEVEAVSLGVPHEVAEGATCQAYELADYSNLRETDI

SMILES	Ki [1] [nM]	pKb [2]	Ki [3] [nM]	Kb [4] [nM]	Ki [5] [nM]	Ki [6] [nM]
COc1cc2nc(N3CCN(C(=O)c4ccco4)[C@H]4CCCC[C@H]43)nc(N)c2cc1OC [CYCLAZOSIN]	0.135 to 0.692	8.86	–	–	–	–
COc1cc2nc(N3CCN(C(=O)c4ccco4)[C@@H]4CCCC[C@@H]43)nc(N)c2cc1OC	–	9.67	0.0708	0.589	0.589	0.0603
